{"source": "ChEMBL document CHEMBL1124400", "about": "“Synthesis and evaluation of antileukemic activity of 5-thienyl- or 5-(2-furyl)-2,3-dihydro-6,7-bis(hydroxymethyl)-1H-pyrrolizine bis(alkylcarbamates) and derivatives” (J Med Chem, 1989)", "key": {"[1]": {"tested_on": "Mus musculus", "assay": "MST of mitomycin 2 mg/kg treated group x 100/MST of untreated control group at a dose of 25 mg/kg in L1210 leukemic mice", "format": "functional", "procedure,_shortened": "(§1)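 Reference group of 8 B6D2F1 mice bearing ip-grafted 10⁵ L1210 cells (day 0), given mitomycin 2 mg/kg in distilled water ip on days 1, 5 and 9. Controls were 12 mice given vehicle only. Mortality was followed daily with autopsy. Ref I = mitomycin-group MST × 100/control MST, run alongside each test experiment.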"}, "[2]": {"tested_on": "Mus musculus", "assay": "MST of mitomycin 2 mg/kg treated group x 100/MST of untreated control group at a dose of 20 mg/kg in L1210 leukemic mice", "format": "functional", "procedure,_shortened": "as §1"}, "[3]": {"tested_on": "Mus musculus", "assay": "Median survival time of treated group / untreated group, when 20 mg/kg compound is administered intraperitoneally in L1210 leukemic mice", "format": "functional", "conditions": "route intraperitoneal", "procedure,_shortened": "(§2)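 Male 3-month-old B6D2F1 mice, 10⁵ L1210 cells ip on day 0. Compound was given ip on days 1, 5 and 9 in aqueous 20% Tween 80 (0.1–0.2 mL per 20 g), 8 mice per group. Twelve vehicle controls. Daily mortality with autopsy to assign leukemic versus toxic death. I = treated MST × 100/control MST. Wilcoxon test, p < 0.05; active if I > 125 and p < 0.05.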"}, "[4]": {"tested_on": "Mus musculus", "assay": "Median survival time of treated group / untreated group, when 25 mg/kg compound is administered intraperitoneally in L1210 leukemic mice", "format": "functional", "conditions": "route intraperitoneal", "procedure,_shortened": "as §2"}, "[5]": {"assay": "Lethal dose in L1210 leukemic mice, by administering compound intraperitoneally", "format": "toxicity, organism-based", "conditions": "mouse, in vivo, ip", "procedure,_shortened": "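Male B6D2F1 mice (3 months old) received 10⁵ L1210 leukemia cells ip on day 0. One day later they were given compound ip. Mortality was recorded daily for 9 days and the acute LD50 expressed in mg/kg.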"}, "[6]": {"assay": "Ratio, I x 100/ref I at a dose of 20 mg/kg in L1210 leukemic mice", "format": "functional", "procedure,_shortened": "(§3)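 Male B6D2F1 mice, 3 months old, received 10^5 L1210 cells ip on day 0. Dosing was ip on days 1, 5 and 9 in 20% aqueous Tween 80, 0.1–0.2 mL per 20 g, with 8 mice per group. There were 12 vehicle controls and 8 mice given mitomycin 2 mg/kg ip in water. Daily mortality was recorded, with autopsies. Ratio = treated-group MST ×100/reference-group MST; Wilcoxon, p<0.05.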"}, "[7]": {"assay": "Ratio, I x 100/ref I at a dose of 25 mg/kg in L1210 leukemic mice", "format": "functional", "procedure,_shortened": "as §3"}, "[8]": {"tested_on": "Mus musculus", "assay": "MST of mitomycin 2 mg/kg treated group x 100/MST of untreated control group at a dose of 35 mg/kg in L1210 leukemic mice", "format": "functional", "procedure,_shortened": "as §1"}, "[9]": {"tested_on": "Mus musculus", "assay": "MST of mitomycin 2 mg/kg treated group x 100/MST of untreated control group at a dose of 65 mg/kg in L1210 leukemic mice", "format": "functional", "procedure,_shortened": "as §1"}, "[10]": {"tested_on": "Mus musculus", "assay": "Median survival time of treated group / untreated group, when 35 mg/kg compound is administered intraperitoneally in L1210 leukemic mice", "format": "functional", "conditions": "route intraperitoneal", "procedure,_shortened": "as §2"}, "[11]": {"tested_on": "Mus musculus", "assay": "Median survival time of treated group / untreated group, when 65 mg/kg compound is administered intraperitoneally in L1210 leukemic mic", "format": "functional", "conditions": "route intraperitoneal", "procedure,_shortened": "as §2"}, "[12]": {"tested_on": "Mus musculus", "assay": "Median survival time of treated group / untreated group, when 40 mg/kg compound is administered intraperitoneally in L1210 leukemic mice", "format": "functional", "conditions": "route intraperitoneal", "procedure,_shortened": "as §2"}, "[13]": {"assay": "Ratio of acute lethal dose to the efficient dose 30 mg/kg", "format": "functional", "procedure,_shortened": "(§4)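 Ratio of acute LD50 to efficient dose. LD50 came from single ip dosing one day after ip grafting of 10⁵ L1210 cells in B6D2F1 mice, with 9-day mortality. The efficient dose came from ip treatment on days 1, 5 and 9 in the median-survival test.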"}, "[14]": {"assay": "Ratio of acute lethal dose to the efficient dose 35 mg/kg", "format": "functional", "procedure,_shortened": "as §4"}, "[15]": {"assay": "Ratio of acute lethal dose to the efficient dose 40 mg/kg", "format": "functional", "procedure,_shortened": "as §4"}, "[16]": {"assay": "Ratio of acute lethal dose to the efficient dose 65 mg/kg", "format": "functional", "procedure,_shortened": "as §4"}, "[17]": {"assay": "Ratio, I x 100/ref I at a dose of 35 mg/kg in L1210 leukemic mice", "format": "functional", "procedure,_shortened": "as §3"}, "[18]": {"assay": "Ratio, I x 100/ref I at a dose of 40 mg/kg in L1210 leukemic mice", "format": "functional", "procedure,_shortened": "as §3"}, "[19]": {"assay": "Ratio, I x 100/ref I at a dose of 65 mg/kg in L1210 leukemic mice", "format": "functional", "procedure,_shortened": "as §3"}, "[20]": {"tested_on": "Mus musculus", "assay": "MST of mitomycin 2 mg/kg treated group x 100/MST of untreated control group at a dose of 40 mg/kg in L1210 leukemic mice", "format": "functional", "procedure,_shortened": "as §1"}, "[21]": {"tested_on": "Mus musculus", "assay": "MST of mitomycin 2 mg/kg treated group x 100/MST of untreated control group at a dose of 30 mg/kg in L1210 leukemic mice", "format": "functional", "procedure,_shortened": "as §1"}, "[22]": {"tested_on": "Mus musculus", "assay": "MST of mitomycin 2 mg/kg treated group x 100/MST of untreated control group at a dose of 100 mg/kg in L1210 leukemic mice", "format": "functional", "procedure,_shortened": "as §1"}, "[23]": {"tested_on": "Mus musculus", "assay": "MST of mitomycin 2 mg/kg treated group x 100/MST of untreated control group at a dose of 15 mg/kg in L1210 leukemic mice", "format": "functional", "procedure,_shortened": "as §1"}, "[24]": {"tested_on": "Mus musculus", "assay": "MST of mitomycin 2 mg/kg treated group x 100/MST of untreated control group at a dose of 50 mg/kg in L1210 leukemic mice", "format": "functional", "procedure,_shortened": "as §1"}, "[25]": {"tested_on": "Mus musculus", "assay": "Median survival time of treated group / untreated group, when 15 mg/kg compound is administered intraperitoneally in L1210 leukemic mice", "format": "functional", "conditions": "route intraperitoneal", "procedure,_shortened": "as §2"}, "[26]": {"tested_on": "Mus musculus", "assay": "Median survival time of treated group / untreated group, when 30 mg/kg compound is administered intraperitoneally in L1210 leukemic mice", "format": "functional", "conditions": "route intraperitoneal", "procedure,_shortened": "as §2"}, "[27]": {"tested_on": "Mus musculus", "assay": "Median survival time of treated group / untreated group, when 50 mg/kg compound administered intraperitoneally in L1210 leukemic mice", "format": "functional", "conditions": "route intraperitoneal", "procedure,_shortened": "as §2"}, "[28]": {"assay": "Ratio, I x 100/ref I at a dose of 100 mg/kg in L1210 leukemic mice", "format": "functional", "procedure,_shortened": "as §3"}, "[29]": {"assay": "Ratio, I x 100/ref I at a dose of 15 mg/kg in L1210 leukemic mice", "format": "functional", "procedure,_shortened": "as §3"}, "[30]": {"assay": "Ratio, I x 100/ref I at a dose of 50 mg/kg in L1210 leukemic mice", "format": "functional", "procedure,_shortened": "as §3"}, "[31]": {"assay": "Ratio, I x 100/ref I at a dose of 30 mg/kg in L1210 leukemic mice", "format": "functional", "procedure,_shortened": "as §3"}}, "note": "“And” between values parts separate entries of the source, which are not always exact repeats. Equal entries are not always repeated.", "data": [{"smiles": "CC(C)NC(=O)OCc1c(COC(=O)NC(C)C)c(-c2ccsc2)n2c1CCC2", "values": [{"measurement": "Ref I oncostatic index", "setting": "[1]", "result": 162}, {"measurement": "Ref I oncostatic index", "setting": "[2]", "result": 139}, {"measurement": "Oncostatic index", "setting": "[3]", "result": 100}, {"measurement": "Oncostatic index", "setting": "[4]", "result": 117}, {"measurement": "LD50", "setting": "[5]", "result": 65, "unit": "mg/kg"}, {"measurement": "Ratio", "setting": "[6]", "result": 72}, {"measurement": "Ratio", "setting": "[7]", "result": 72}]}, {"smiles": "CNC(=O)OCc1c(COC(=O)NC)c(-c2cccs2)n2c1CCC2", "values": [{"measurement": "Ref I oncostatic index", "setting": "[8]", "result": 167}, {"measurement": "Ref I oncostatic index", "setting": "[9]", "result": 125}, {"measurement": "Oncostatic index", "setting": "[10]", "result": 167}, {"measurement": "Oncostatic index", "setting": "[11]", "result": 125}, {"measurement": "Oncostatic index", "setting": "[12]", "result": 138}, {"measurement": "LD50", "setting": "[5]", "result": 120, "unit": "mg/kg"}, {"measurement": "Ratio", "setting": "[13]", "result": 1.7}, {"measurement": "Ratio", "setting": "[14]", "result": 3.4}, {"measurement": "Ratio", "setting": "[15]", "result": 3}, {"measurement": "Ratio", "setting": "[16]", "result": 1.8}, {"measurement": "Ratio", "setting": "[17]", "result": 100}, {"measurement": "Ratio", "setting": "[18]", "result": 100}, {"measurement": "Ratio", "setting": "[19]", "result": 100}, {"measurement": "Ref I oncostatic index", "setting": "[20]", "result": 138}]}, {"smiles": "CC(=O)OCc1c(COC(C)=O)c(-c2cccs2)n2c1CCC2", "values": [{"measurement": "Ref I oncostatic index", "setting": "[21]", "result": 140}, {"measurement": "Ref I oncostatic index", "setting": "[22]", "result": 125}, {"measurement": "Ref I oncostatic index", "setting": "[23]", "result": 121}, {"measurement": "Ref I oncostatic index", "setting": "[24]", "result": 136}, {"measurement": "Oncostatic index", "setting": "[25]", "result": 100}, {"measurement": "Oncostatic index", "setting": "[26]", "result": "114 and 100"}, {"measurement": "Oncostatic index", "setting": "[27]", "result": 117}, {"measurement": "LD50", "setting": "[5]", "result": 80, "unit": "mg/kg"}, {"measurement": "Ratio", "setting": "[28]", "result": 80}, {"measurement": "Ratio", "setting": "[29]", "result": 83}, {"measurement": "Ratio", "setting": "[30]", "result": 92}, {"measurement": "Ratio", "setting": "[31]", "result": 86}]}]}
